Consider four molecules from ChEMBL document CHEMBL1135543, “Alpha(1)-adrenoceptor antagonists. 4. Pharmacophore-based design, synthesis, and biological evaluation of new imidazo-, benzimidazo-, and indoloarylpiperazine derivatives” (J Med Chem, 2002).

For test [1], the target named is T1, Adrenergic receptor alpha-1 (Rattus norvegicus, UniProt P15823+P23944+P43140).
T1 sequence (P15823 whole entry): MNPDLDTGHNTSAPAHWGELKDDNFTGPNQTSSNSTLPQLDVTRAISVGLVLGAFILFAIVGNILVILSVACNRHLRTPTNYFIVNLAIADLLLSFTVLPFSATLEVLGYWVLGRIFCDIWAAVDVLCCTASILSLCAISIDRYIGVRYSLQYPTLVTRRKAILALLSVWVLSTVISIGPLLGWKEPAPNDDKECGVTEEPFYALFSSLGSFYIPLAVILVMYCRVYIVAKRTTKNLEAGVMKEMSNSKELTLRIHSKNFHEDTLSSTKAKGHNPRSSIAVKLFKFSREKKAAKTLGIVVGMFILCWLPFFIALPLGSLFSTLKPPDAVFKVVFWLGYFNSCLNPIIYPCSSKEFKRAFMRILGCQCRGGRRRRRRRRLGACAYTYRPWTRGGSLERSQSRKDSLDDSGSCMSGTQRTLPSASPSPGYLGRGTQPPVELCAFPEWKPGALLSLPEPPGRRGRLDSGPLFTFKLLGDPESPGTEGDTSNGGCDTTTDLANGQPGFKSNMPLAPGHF
T1 sequence (P23944 whole entry): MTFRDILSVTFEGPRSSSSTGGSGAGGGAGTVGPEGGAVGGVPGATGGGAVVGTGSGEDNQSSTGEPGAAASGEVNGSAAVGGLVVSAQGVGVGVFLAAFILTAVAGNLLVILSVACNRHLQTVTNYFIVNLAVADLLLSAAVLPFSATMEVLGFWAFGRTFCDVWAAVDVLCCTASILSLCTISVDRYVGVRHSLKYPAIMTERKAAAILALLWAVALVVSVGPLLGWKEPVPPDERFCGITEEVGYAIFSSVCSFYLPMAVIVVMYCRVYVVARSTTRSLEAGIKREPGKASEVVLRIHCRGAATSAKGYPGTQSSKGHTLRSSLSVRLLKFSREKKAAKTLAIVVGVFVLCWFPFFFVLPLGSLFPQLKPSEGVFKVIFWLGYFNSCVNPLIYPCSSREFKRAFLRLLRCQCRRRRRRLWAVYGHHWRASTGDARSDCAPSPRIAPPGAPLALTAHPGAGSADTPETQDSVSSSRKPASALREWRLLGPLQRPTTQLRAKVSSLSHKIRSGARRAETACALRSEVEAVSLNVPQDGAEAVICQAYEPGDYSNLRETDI
T1 sequence (P43140 whole entry): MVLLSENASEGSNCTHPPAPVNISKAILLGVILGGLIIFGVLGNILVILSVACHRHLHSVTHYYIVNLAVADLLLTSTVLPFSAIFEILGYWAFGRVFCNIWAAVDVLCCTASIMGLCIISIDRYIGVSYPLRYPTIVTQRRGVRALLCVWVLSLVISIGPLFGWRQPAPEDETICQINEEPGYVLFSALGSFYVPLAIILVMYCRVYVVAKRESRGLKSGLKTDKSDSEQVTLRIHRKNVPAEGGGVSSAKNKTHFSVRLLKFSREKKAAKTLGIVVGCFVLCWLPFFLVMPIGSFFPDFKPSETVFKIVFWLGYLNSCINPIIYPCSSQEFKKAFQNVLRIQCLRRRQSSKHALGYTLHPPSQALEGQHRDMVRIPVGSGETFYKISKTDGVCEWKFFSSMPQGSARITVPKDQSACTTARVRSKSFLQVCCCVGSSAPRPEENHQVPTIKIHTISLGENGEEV
Put plainly: Intrinsic activity for displacement of [3H]prazosin from Alpha-1 adrenergic receptor of rat cerebral cortex membrane in the absence of 1 nM GTP. The format is tissue-based. The method, boiled down:
(§1)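 [3H]prazosin competition on rat cerebral cortex membranes, run with and without GTP (1 nM in table footnote, 1 mM in text). The GTP shift is the ratio of the affinity constant with GTP to that without. Values are means ± SEM of three experiments.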
On the technique in general: Displacement assays read how much labelled ligand stays bound in the presence of the test substance.

The target in test [2] is T1, Adrenergic receptor alpha-1. Put plainly: Intrinsic activity for displacement of [3H]prazosin from Alpha-1 adrenergic receptor of rat cerebral cortex membrane in the presence of 1 nM GTP. The format is tissue-based. The method, boiled down: as §1
In test [3] the target is T2, 5-hydroxytryptamine receptor 1A (Rattus norvegicus, UniProt P19327).
T2 sequence (P19327 whole entry): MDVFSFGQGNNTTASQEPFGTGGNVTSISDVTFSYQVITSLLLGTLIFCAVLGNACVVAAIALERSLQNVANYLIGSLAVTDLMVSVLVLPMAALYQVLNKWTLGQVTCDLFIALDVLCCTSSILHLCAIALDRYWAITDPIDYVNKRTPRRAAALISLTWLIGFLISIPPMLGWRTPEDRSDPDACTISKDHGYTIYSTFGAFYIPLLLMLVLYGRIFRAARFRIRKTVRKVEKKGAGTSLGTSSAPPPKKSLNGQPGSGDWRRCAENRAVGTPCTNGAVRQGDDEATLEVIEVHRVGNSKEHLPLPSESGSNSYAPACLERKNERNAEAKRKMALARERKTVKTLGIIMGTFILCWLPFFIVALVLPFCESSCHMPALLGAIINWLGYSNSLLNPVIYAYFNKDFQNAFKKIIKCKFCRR
Put plainly: Binding affinity against 5-hydroxytryptamine 1A receptor by displacing [3H]8-OH-DPAT radioligand in rat cortex membrane. The format is cell membranes. The method, boiled down:
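Rat cortex membranes, pre-incubated 10 min at 37 °C to remove endogenous 5-HT, stored at –80 °C, then resuspended in 50 mM Tris-HCl pH 7.4 (0.2–0.3 mg protein). GF/C filtration, scintillation counting.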

Test [4] concerns the target T1, Adrenergic receptor alpha-1. Put plainly: Binding affinity against Alpha-1 adrenergic receptor by displacing [3H]prazosin radioligand in rat cortex membrane. It counts as cell membranes, Brain.
The target is the same in test [5]. As to the kind of experiment: Intrinsic activity for displacement of [3H]- prazosin from Alpha-1 adrenergic receptor of rat cerebral cortex membrane in the absence of 1 nM GTP. It counts as tissue-based.
The target of test [6] is T3, Adrenergic receptor alpha-2 (Rattus norvegicus, UniProt P22086+P19328+P22909).
T3 sequence (P22086 whole entry): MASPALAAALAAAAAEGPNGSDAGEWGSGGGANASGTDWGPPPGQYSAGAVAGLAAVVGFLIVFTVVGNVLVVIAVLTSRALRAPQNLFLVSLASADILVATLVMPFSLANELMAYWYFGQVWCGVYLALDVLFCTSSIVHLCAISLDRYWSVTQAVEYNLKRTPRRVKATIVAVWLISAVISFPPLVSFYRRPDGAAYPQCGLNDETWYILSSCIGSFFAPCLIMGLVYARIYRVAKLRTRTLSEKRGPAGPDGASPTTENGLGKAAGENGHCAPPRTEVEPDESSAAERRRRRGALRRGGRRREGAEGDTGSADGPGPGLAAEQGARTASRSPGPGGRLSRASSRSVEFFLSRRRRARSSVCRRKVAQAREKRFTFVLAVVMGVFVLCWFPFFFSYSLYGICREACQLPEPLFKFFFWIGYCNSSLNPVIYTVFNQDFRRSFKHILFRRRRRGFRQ
T3 sequence (P19328 whole entry): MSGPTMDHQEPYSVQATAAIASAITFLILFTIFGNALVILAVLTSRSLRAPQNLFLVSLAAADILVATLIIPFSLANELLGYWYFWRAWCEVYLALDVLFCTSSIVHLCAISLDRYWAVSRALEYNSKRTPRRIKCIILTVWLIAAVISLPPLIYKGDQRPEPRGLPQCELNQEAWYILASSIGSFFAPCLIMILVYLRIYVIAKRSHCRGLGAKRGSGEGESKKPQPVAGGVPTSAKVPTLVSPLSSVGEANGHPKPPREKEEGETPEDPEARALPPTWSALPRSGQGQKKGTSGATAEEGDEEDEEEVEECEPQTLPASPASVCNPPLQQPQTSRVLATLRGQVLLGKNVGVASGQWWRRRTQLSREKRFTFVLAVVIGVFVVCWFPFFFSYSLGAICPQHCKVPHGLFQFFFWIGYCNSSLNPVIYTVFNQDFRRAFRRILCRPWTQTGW
T3 sequence (P22909 whole entry): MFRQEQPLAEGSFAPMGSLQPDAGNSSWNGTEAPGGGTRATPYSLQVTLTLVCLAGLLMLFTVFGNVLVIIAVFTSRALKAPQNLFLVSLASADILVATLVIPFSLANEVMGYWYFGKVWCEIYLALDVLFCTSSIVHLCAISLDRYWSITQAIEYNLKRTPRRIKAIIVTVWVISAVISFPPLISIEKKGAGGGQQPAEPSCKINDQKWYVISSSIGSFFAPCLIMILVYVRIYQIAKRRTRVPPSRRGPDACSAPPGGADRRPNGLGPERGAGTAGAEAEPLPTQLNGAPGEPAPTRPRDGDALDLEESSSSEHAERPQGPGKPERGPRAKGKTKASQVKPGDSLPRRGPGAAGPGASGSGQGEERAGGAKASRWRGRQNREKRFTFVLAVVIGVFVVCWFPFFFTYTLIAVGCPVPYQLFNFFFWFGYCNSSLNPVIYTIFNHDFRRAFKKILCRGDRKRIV
As to the kind of experiment: Binding affinity against Alpha-2 adrenergic receptor by displacing [3H]rauwolscine radioligand in rat cortex membrane. The format is cell membranes, Brain.

In test [7] the target is T1, Adrenergic receptor alpha-1. Put plainly: Intrinsic activity for displacement of [3H]- prazosin from Alpha-1 adrenergic receptor of rat cerebral cortex membrane in the presence of 1 nM GTP. The format is tissue-based.
Test [8] shares this target. Put plainly: Intrinsic activity against Alpha-1 adrenergic receptor expressed as displacement of [3H]prazosin from rat cerebral cortex membrane in the presence of 1 nM GTP. It counts as tissue-based. The method, boiled down:
as §1

The target is the same in test [9]. Put plainly: Intrinsic activity against Alpha-1 adrenergic receptor expressed as displacement of [3H]prazosin from rat cerebral cortex membrane in the absence of 1 nM GTP. The format is tissue-based. The method, boiled down: as §1

Molecules are shown by their SMILES. pKi: −log10 of the molar value.

On to `COc1ccccc1N1CCN(CCCCn2nc(-n3cnc4ccccc43)ccc2=O)CC1`, for which the Ki in [1] is given as 1.2 nM; in test [2], 0.97 nM. For the same molecule, in [3], the pKi was 6.50.
Regarding `O=c1ccc(-n2ccnc2)nn1CCCCCCCN1CCN(c2ccccc2Cl)CC1`, the Ki in test [4] was found to be 4.6 nM; in test [5] it was 4.9 nM; in test [6] it was 24.5 nM; in test [7] it was 8.33 nM. The molecule further had a pKi in test [3] of 6.91.
On to `COc1ccccc1N1CCN(CCCCn2nc(-n3ccc4ccccc43)ccc2=O)CC1`, for which the Ki in test [8] came to 1.6 nM; in [9] it was 1 nM; in test [6], 20 nM. Also, in test [3], the pKi was 6.60.
As to `COc1ccccc1N1CCN(CCCCCCCn2nc(-n3ccc4ccccc43)ccc2=O)CC1`, the Ki is recorded as 1.1 nM in test [4] and 306 nM in test [6]. Also, the pKi in test [3] is 6.74.

In general, Ki refers to a dissociation constant, usually derived from enzyme kinetics or from competition with a known ligand. For orientation: pKi means the negative decadic logarithm of the Ki, by convention in mol/L.
